Source: PubChem (several laboratories)
Rpn11 block = Rpn11 (PSMD14) deubiquitinase inhibitors, primary screen, biochemical, fluorescence polarization, uHTS; 26S proteasome non-ATPase regulatory subunit 14 (Homo sapiens), O00487; human 26S proteasome, Ub4-pepOG fluorescence polarization; 20S core pre-blocked with epoxomicin; inhibition, % at 20 µM; hit rate 0.59% among 360,000;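 active = inhibition at 20 µM, scaled to each plate's controls, above about 33%, limit read from the data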
Target sequence (O00487 whole entry, looked up): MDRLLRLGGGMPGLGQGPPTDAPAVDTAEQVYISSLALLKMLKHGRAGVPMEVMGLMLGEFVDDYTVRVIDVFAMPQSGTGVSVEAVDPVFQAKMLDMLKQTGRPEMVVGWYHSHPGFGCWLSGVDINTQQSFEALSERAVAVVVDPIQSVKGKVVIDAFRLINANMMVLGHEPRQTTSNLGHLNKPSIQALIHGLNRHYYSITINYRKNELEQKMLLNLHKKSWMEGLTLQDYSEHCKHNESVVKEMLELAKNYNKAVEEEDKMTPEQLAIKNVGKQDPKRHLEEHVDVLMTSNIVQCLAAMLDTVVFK
aDG glyco act = activators of alpha-DG glycosylation, primary screen, uHTS, Pro5-aDG cells, AlphaScreen | hit rate 0.22% among 360,000 | AID 624168, 2012 | activation, % at 10 µM | alpha-DG glycosylation AlphaScreen (IIH6); 0% Pro5, 100% B10-LARGE cell signal;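 active = activation of at least 8% versus controls, or a plate z-score of at least 8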;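 note: Pro5 are CHO cells carrying HIG-tagged alpha-DG that lacks glycosylation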
CSN deneddyl inh = inhibitors of CSN-mediated cullin deneddylation, primary screen, biochemical, fluorescence polarization, uHTS | hit rate 0.38% among 360,000 | Purified CSN, SCF-Nedd8-OG deneddylation | inhibition, % at 12.5 µM;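 active = pattern-corrected inhibition above about 35%, with an unprinted fluorescence ratio check between 0.5 and 1.5, limit read from the data, passing the limit was not always enough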
Target sequence (Q92905 whole entry, looked up, one chain of several): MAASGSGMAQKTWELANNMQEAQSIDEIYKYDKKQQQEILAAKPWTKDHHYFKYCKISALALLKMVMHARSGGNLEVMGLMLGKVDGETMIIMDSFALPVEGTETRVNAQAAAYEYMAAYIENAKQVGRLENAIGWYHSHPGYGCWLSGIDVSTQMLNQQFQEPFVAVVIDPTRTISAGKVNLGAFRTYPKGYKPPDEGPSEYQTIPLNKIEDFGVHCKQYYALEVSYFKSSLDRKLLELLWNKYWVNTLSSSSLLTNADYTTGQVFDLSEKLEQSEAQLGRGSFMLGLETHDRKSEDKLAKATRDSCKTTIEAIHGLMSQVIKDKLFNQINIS
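Assay system: purified human Csn5 enzyme expressed in HEK293T cells; Input: 0.24 nM Csn5 enzyme, final concentration; Reagent: 10 nM SCFSkp2-Nedd8OG; Compound dosing: 12.5 µM single point; Times: reaction 90 min, room temperature; Technique: fluorescence polarization readout.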
TPT1 inh = Candida albicans TPT1 enzyme inhibitors, primary screen, biochemical, fluorescence polarization; recombinant caTPT1, FP RNA substrate dephosphorylation; hit rate 0.81% among 300,000; inhibition, % at 5 µM; AID 1962, 2009;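 active = inhibition above the mean of all tested compounds plus 3 SD, set per screening campaign, cut at about 24% in these data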
XiGFP reactiv = activators of inactive X chromosome reactivation, primary screen, imaging, XiGFP fibroblasts, GFP high-content imaging, set 2; XiGFP mouse fibroblasts, % GFP-positive cells imaging, 3 d; cells co-treated with 5-aza-dC sensitizer; scaled so ellipticine positive control = 100%; activation, % at 7.58 µM; hit rate 0.055% among 360,000; AID 743238, 2013;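 active = mean normalized replicate activation at least 10% and every replicate at or above 10%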
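material = 68-5-11 XiGFP fibroblast line | medium = DMEM plus 5-aza-dC sensitizer | schedule = 3 days compound exposure | benchmarks = positive control ellipticine, 6 µM final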
HNF4A DNA FP = change in binding of human HNF4A to DNA, primary screen, biochemical, fluorescence polarization, FITC-DNA. 1 h. activity change, % at 10 µM. hit rate 0.3% among 360,000; in the data active = activity change above about 30%, passing the limit was not always enough
Hits are given with their value. This is a sample that favours compounds with a hit; in the whole collection about 1.3% have one here.

How did Cc1cc(O)c(/C=N/Nc2ccc(Cl)cc2)c(=O)o1 do in these assays?
Rpn11 block: inactive; aDG glyco act: 6.5; CSN deneddyl inh: inactive; TPT1 inh: inactive; HNF4A DNA FP: inactive

Results for O=C(NCC1CCCCC1)[C@H]1[C@H](CO)[C@H]2Cn3c(ccc(-c4ccccc4)c3=O)[C@@H]1N2 ?
XiGFP reactiv: inactive

How did Cc1cnc(CNC(=O)c2ccc(OC3CCN(C(=O)C4CC4)CC3)cc2)cn1 do in these assays?
Rpn11 block: inactive; aDG glyco act: inactive; CSN deneddyl inh: inactive; TPT1 inh: inactive; XiGFP reactiv: inactive; HNF4A DNA FP: 40.3

Results for COCC#Cc1cnc2c(c1)C(=O)N([C@@H](C)CO)C[C@@H](C)[C@H](CN(C)C(C)=O)O2 ?
XiGFP reactiv: inactive

Results for C=CC#CC[N+]1(CC#Cc2ccccc2)CCOCC1 ?
Rpn11 block: 139; aDG glyco act: inactive; CSN deneddyl inh: 166; XiGFP reactiv: inactive; HNF4A DNA FP: inactive

How did COCC#Cc1cnc2c(c1)C(=O)N([C@@H](C)CO)C[C@H](C)[C@H](CN(C)C(=O)C1CCCCC1)O2 do in these assays?
XiGFP reactiv: inactive

Results for O=C(c1cccc(F)c1)N1CCCCN2[C@H](C1)[C@H](c1ccc(-c3cccnc3)cc1)[C@@H]2CO ?
XiGFP reactiv: inactive

Results for COc1cccc(NC(=O)N(C)C[C@@H]2OCc3cn(nn3)CCCC(=O)N([C@@H](C)CO)C[C@@H]2C)c1 ?
XiGFP reactiv: inactive

How did C=Cc1c(C)c2cc3[nH]c(cc4nc(cc5nc(cc1[nH]2)C(C)=C5CCC(=O)O)C(CCC(=O)O)=C4C)c(C)c3C=C do in these assays?
Rpn11 block: inactive; aDG glyco act: 73; CSN deneddyl inh: inactive; TPT1 inh: inactive; HNF4A DNA FP: inactive

How did COc1ccc(S(=O)(=O)Nc2ccc3c(c2)C(=O)N([C@@H](C)CO)C[C@H](C)[C@H](CN(C)S(=O)(=O)c2cccs2)OCCCC[C@@H](C)O3)cc1 do in these assays?
XiGFP reactiv: inactive

What do the screens show for `CCOC(=O)C1=CN(Cc2cccc(F)c2)S(=O)(=O)N(C)C1c1ccccc1` (stereo unspecified)?
Rpn11 block: inactive; aDG glyco act: inactive; CSN deneddyl inh: 103; XiGFP reactiv: inactive; HNF4A DNA FP: inactive

How did CO[C@H]1CN(C)C(=O)c2cc(NC(=O)c3cnccn3)ccc2OC[C@@H](C)N(C)C[C@H]1C do in these assays?
XiGFP reactiv: inactive

How did Cc1ccc(C(=O)N/C(=C\c2ccc(-c3ccccc3[N+](=O)[O-])o2)C(=O)NCCN(C)C)cc1 do in these assays?
Rpn11 block: inactive; aDG glyco act: 1.9; CSN deneddyl inh: inactive; TPT1 inh: inactive; XiGFP reactiv: inactive; HNF4A DNA FP: inactive

Results for COC(=O)c1c(NC(=O)CC2Nc3ccccc3NC2=O)sc(C)c1C (stereo unspecified) ?
Rpn11 block: inactive; aDG glyco act: inactive; CSN deneddyl inh: inactive; TPT1 inh: inactive; HNF4A DNA FP: 45

Results for COc1ccc2c3c([nH]c2c1)[C@@H](CO)N(Cc1ccccc1F)CC31CCN(C(=O)C2CCOCC2)CC1 ?
XiGFP reactiv: inactive

What do the screens show for `COC(=O)c1c(C)[nH]c(O)c1C=Nc1ccc(C(C)C)cc1`?
Rpn11 block: inactive; aDG glyco act: inactive; CSN deneddyl inh: 53; TPT1 inh: inactive; HNF4A DNA FP: inactive

How did COc1ccc(S(=O)(=O)NCc2cccnc2)cc1Br do in these assays?
Rpn11 block: inactive; aDG glyco act: inactive; CSN deneddyl inh: inactive; TPT1 inh: inactive; XiGFP reactiv: inactive; HNF4A DNA FP: 129.4

What do the screens show for `Cc1ccc(S(=O)(=O)c2c(N)n(CCCN(C)C)c3nc4ccccc4nc23)cc1`?
Rpn11 block: inactive; aDG glyco act: inactive; CSN deneddyl inh: inactive; TPT1 inh: inactive; XiGFP reactiv: inactive; HNF4A DNA FP: inactive

What do the screens show for `COc1ccc(CN2c3ccccc3C(=O)CS2(=O)=O)cc1OC`?
XiGFP reactiv: inactive

What do the screens show for `c1ccc(CCNc2ncnc3ccccc23)cc1`?
Rpn11 block: inactive; aDG glyco act: 8.7; CSN deneddyl inh: inactive; TPT1 inh: inactive; XiGFP reactiv: inactive; HNF4A DNA FP: inactive

Results for Cc1cc(C)n(CCNC(=O)c2cc(COc3ccc4ncccc4c3)on2)n1 ?
Rpn11 block: inactive; aDG glyco act: inactive; CSN deneddyl inh: inactive; TPT1 inh: inactive; XiGFP reactiv: inactive; HNF4A DNA FP: inactive

What do the screens show for `CNC[C@@H]1Oc2ccc(NC(=O)CCCN(C)C)cc2CC(=O)N([C@@H](C)CO)C[C@H]1C`?
XiGFP reactiv: inactive

How did CC(C)NC(=O)N(C)C[C@@H]1Oc2ccc(NS(=O)(=O)c3cn(C)cn3)cc2C(=O)N([C@H](C)CO)C[C@@H]1C do in these assays?
XiGFP reactiv: inactive

What do the screens show for `O=C(N/N=C/c1ccccc1Br)c1cccc(S(=O)(=O)N2CCOCC2)c1`?
Rpn11 block: inactive; aDG glyco act: inactive; CSN deneddyl inh: inactive; XiGFP reactiv: inactive; HNF4A DNA FP: inactive

Results for C[C@H]1CN([C@@H](C)CO)S(=O)(=O)c2ccc(C3=CCCCC3)cc2O[C@@H]1CN(C)C ?
XiGFP reactiv: inactive

What do the screens show for `CCCNC(=O)N1C[C@@H]2[C@H](c3ccccc31)[C@@H](CO)N2C(=O)Nc1ccccc1F`?
XiGFP reactiv: inactive

What do the screens show for `CCOC(=O)C1=C(O)/C(=C\c2ccc(CNC(=O)C(=O)Nc3ccccc3)o2)N=C1C`?
Rpn11 block: inactive; aDG glyco act: inactive; CSN deneddyl inh: 41; TPT1 inh: inactive; HNF4A DNA FP: inactive

Results for CC(=O)Oc1ccc(C(=O)Nc2cccc(C(=O)c3cccc(NC(=O)c4ccc(OC(C)=O)cc4)c3)c2)cc1 ?
Rpn11 block: inactive; aDG glyco act: inactive; CSN deneddyl inh: 108; TPT1 inh: inactive; XiGFP reactiv: inactive; HNF4A DNA FP: inactive

How did CCOC(=O)/C=c1\s/c(=C\c2ccc3cc(OC)ccc3c2)c(=O)n1CC(=O)NCc1ccc2c(c1)OCO2 do in these assays?
aDG glyco act: inactive; CSN deneddyl inh: 59.8; TPT1 inh: inactive; XiGFP reactiv: 28.3; HNF4A DNA FP: inactive

Results for C[C@H]1CN([C@@H](C)CO)C(=O)Cc2cc(NS(C)(=O)=O)ccc2O[C@H]1CN(C)Cc1ccccc1 ?
XiGFP reactiv: inactive

What do the screens show for `O=C(Nc1ccc2ncccc2c1)c1cccc(Br)c1`?
Rpn11 block: inactive; aDG glyco act: inactive; CSN deneddyl inh: inactive; TPT1 inh: inactive; XiGFP reactiv: inactive; HNF4A DNA FP: inactive
